pIC50: −log10 of the molar value. Values belong to the compound of their own block, whether it stands above or below them. Activity calls are given as the source filed them. The calls are words filed in the database; no cut-off is given here.
What was measured:
[1] = tested on: LoVo; assay: Antiproliferative activity against human LoVo cells by MTT assay; format: functional, cell-based
[2] = tested on: PC-3; assay: Antiproliferative activity against human PC3 cells by MTT assay; format: functional, cell-based
[3] = tested on: A2780; assay: Antiproliferative activity against human A2780 cells by MTT assay; format: functional, cell-based
[4] = tested on: HT-29; assay: Antiproliferative activity against human HT-29 cells by MTT assay; format: functional, cell-based
[5] = tested on: DU-145; assay: Antiproliferative activity against human DU145 cells by MTT assay; format: functional, cell-based
[6] = tested on: HCT-15; assay: Antiproliferative activity against human HCT15 cells by MTT assay; format: functional, cell-based
[7] = tested on: MDA-MB-231; assay: Antiproliferative activity against human MDA-MB-231 cells by MTT assay; format: functional, cell-based
[8] = tested on: HCT-116; assay: Antiproliferative activity against human HCT116 cells by MTT assay; format: functional, cell-based
[9] = tested on: MCF7; assay: Antiproliferative activity against human MCF7 cells by MTT assay; format: functional, cell-based
[10] = tested on: LN-229; assay: Antiproliferative activity against human LN229 cells by MTT assay; format: functional, cell-based
[11] = tested on: HEK293; assay: Antiproliferative activity against human HEK293 cells by MTT assay; format: cell-based
[12] = tested on: HCT-116; assay: Induction of apoptosis in human HCT116 cells assessed as nuclear fragmentation at 5 to 10 uM after 24 hrs by DAPI staining-based fluorescent microscopic analysis; format: functional, cell-based
Outline: (§1)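 HCT116 cells given 5 or 10 μM, or vehicle, for 24 or 48 h. Cells fixed and stained with DAPI. Condensed and fragmented nuclei assessed by fluorescence microscopy at 40X.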

[13] = tested on: HCT-116; assay: Inhibition of colony formation in human HCT116 cells assessed as decrease in colony size at 5 to 20 uM; format: functional, cell-based
Outline: (§2)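 HCT116 colony formation assay with 5, 10 or 20 μM, or vehicle. Colony number, density and size recorded. Three independent repeats.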

[14] = tested on: HCT-116; assay: Inhibition of colony formation in human HCT116 cells assessed as decrease in reduction in mean colony formation rate at 5 to 20 uM; format: functional, cell-based; outline: as §2
[15] = tested on: HCT-116; assay: Induction of apoptosis in human HCT116 cells assessed as apoptotic cells at 20 uM after 24 hrs by Alexa Fluor 488 Annexin V/MitoTracker red staining-based flow cytometric analysis (reference value: 7.48%); format: functional
[16] = tested on: HCT-116; assay: Cell cycle arrest in human HCT116 cells assessed as subG1 phase accumulation at 5 uM after 24 hrs by propidium iodide staining-based flow cytometric analysis (reference value: 3.81%); format: functional
[17] = tested on: HCT-116; assay: Induction of apoptosis in human HCT116 cells assessed as apoptotic cells at 5 uM after 24 hrs by Alexa Fluor 488 Annexin V/MitoTracker red staining-based flow cytometric analysis (reference value: 7.48%); format: functional
[18] = tested on: HEK293; assay: Cytotoxicity against human HEK293 cells at 1 to 30 uM incubated for 72 hrs by inverted microscopy; details: hek293, 72 h
[19] = tested on: HCT-116; assay: Cell cycle arrest in human HCT116 cells assessed as G1 phase accumulation at 5 uM after 24 hrs by propidium iodide staining-based flow cytometric analysis (reference value: 78.7%); format: functional
[20] = tested on: HCT-116; assay: Cell cycle arrest in human HCT116 cells assessed as S phase accumulation at 10 uM after 24 hrs by propidium iodide staining-based flow cytometric analysis (reference value: 9.18%); format: functional
[21] = tested on: LoVo; assay: Cytotoxicity against human LoVo cells at 1 to 30 uM incubated for 72 hrs by inverted microscopy
[22] = tested on: HCT-116; assay: Cell cycle arrest in human HCT116 cells assessed as G2 phase accumulation at 5 uM after 24 hrs by propidium iodide staining-based flow cytometric analysis (reference value: 7.56%); format: functional
[23] = tested on: HCT-15; assay: Cytotoxicity against human HCT15 cells at 1 to 30 uM incubated for 72 hrs by inverted microscopy
[24] = tested on: HCT-116; assay: Induction of apoptosis in human HCT116 cells after 24 hrs by Alexa Fluor 488 Annexin V/MitoTracker red staining-based flow cytometric analysis; format: functional, cell-based
[25] = tested on: HCT-116; assay: Induction of apoptosis in human HCT116 cells assessed as viable cells at 30 uM after 24 hrs by Alexa Fluor 488 Annexin V/MitoTracker red staining-based flow cytometric analysis (reference value: 92.5%); format: functional; details: HCT-116, 24 h, read-out: Activity
[26] = tested on: HCT-116; assay: Cell cycle arrest in human HCT116 cells assessed as G1 phase accumulation at 20 uM after 24 hrs by propidium iodide staining-based flow cytometric analysis (reference value: 78.7%); format: functional
[27] = tested on: HCT-116; assay: Induction of apoptosis in human HCT116 cells assessed as viable cells at 20 uM after 24 hrs by Alexa Fluor 488 Annexin V/MitoTracker red staining-based flow cytometric analysis (reference value: 92.5%); format: functional; details: HCT-116, 24 h, read-out: Activity
[28] = tested on: HCT-116; assay: Induction of apoptosis in human HCT116 cells assessed as viable cells at 10 uM after 24 hrs by Alexa Fluor 488 Annexin V/MitoTracker red staining-based flow cytometric analysis (reference value: 92.5%); format: functional; details: HCT-116, 24 h, read-out: Activity
[29] = tested on: HCT-116; assay: Induction of apoptosis in human HCT116 cells assessed as viable cells at 5 uM after 24 hrs by Alexa Fluor 488 Annexin V/MitoTracker red staining-based flow cytometric analysis (reference value: 92.5%); format: functional; details: HCT-116, 24 h, read-out: Activity
[30] = tested on: HCT-116; assay: Cytotoxicity against human HCT116 cells assessed as cell confluence at 10 to 30 uM up to 72 hrs (reference value: 60%); format: functional
[31] = tested on: HCT-116; assay: Cell cycle arrest in human HCT116 cells assessed as G2 phase accumulation at 10 uM after 24 hrs by propidium iodide staining-based flow cytometric analysis (reference value: 7.56%); format: functional
[32] = tested on: HCT-116; assay: Cell cycle arrest in human HCT116 cells assessed as S phase accumulation at 5 uM after 24 hrs by propidium iodide staining-based flow cytometric analysis (reference value: 9.18%); format: functional
[33] = tested on: HCT-116; assay: Induction of apoptosis in human HCT116 cells assessed as apoptotic cells at 10 uM after 24 hrs by Alexa Fluor 488 Annexin V/MitoTracker red staining-based flow cytometric analysis (reference value: 7.48%); format: functional
[34] = tested on: HCT-116; assay: Cell cycle arrest in human HCT116 cells assessed as G1 phase accumulation at 10 uM after 24 hrs by propidium iodide staining-based flow cytometric analysis (reference value: 78.7%); format: functional
[35] = tested on: HCT-116; assay: Cell cycle arrest in human HCT116 cells assessed as subG1 phase accumulation at 10 uM after 24 hrs by propidium iodide staining-based flow cytometric analysis (reference value: 3.81%); format: functional
[36] = tested on: HCT-116; assay: Cell cycle arrest in human HCT116 cells assessed as S phase accumulation at 20 uM after 24 hrs by propidium iodide staining-based flow cytometric analysis (reference value: 9.18%); format: functional
[37] = tested on: HCT-116; assay: Cell cycle arrest in human HCT116 cells assessed as sub G1 phase accumulation after 24 hrs by propidium iodide staining-based flow cytometric analysis; format: functional
[38] = tested on: HCT-116; assay: Cytotoxicity against human HCT116 cells at 1 to 30 uM incubated for 72 hrs by inverted microscopy
[39] = tested on: HCT-116; assay: Induction of apoptosis in human HCT116 cells assessed as nuclear condensation at 5 to 10 uM after 24 hrs by DAPI staining-based fluorescent microscopic analysis; format: functional, cell-based; outline: as §1
[40] = tested on: HCT-116; assay: Cell cycle arrest in human HCT116 cells assessed as subG1 phase accumulation at 20 uM after 24 hrs by propidium iodide staining-based flow cytometric analysis (reference value: 3.81%); format: functional
[41] = tested on: HCT-116; assay: Cytotoxicity against human HCT116 cells assessed as reduction in cell confluence at 10 to 30 uM after 20 hrs; format: functional, cell-based
[42] = tested on: HCT-116; assay: Induction of apoptosis in human HCT116 cells assessed as apoptotic cells at 30 uM after 24 hrs by Alexa Fluor 488 Annexin V/MitoTracker red staining-based flow cytometric analysis (reference value: 7.48%); format: functional
[43] = tested on: HCT-116; assay: Cell cycle arrest in human HCT116 cells assessed as G2 phase accumulation at 20 uM after 24 hrs by propidium iodide staining-based flow cytometric analysis (reference value: 7.56%); format: functional
[44] = tested on: HCT-116; assay: Induction of apoptosis in human HCT116 cells assessed as chromatin condensation at 5 to 10 uM after 48 hrs by DAPI staining-based fluorescent microscopic analysis; format: functional, cell-based; outline: as §1

SMILES: Cc1cc2cc3c(N)[nH]nc3nc2cc1C
pIC50 [1]: < 4.00
pIC50 [2]: < 4.00
pIC50 [3]: < 4.00
pIC50 [4]: < 4.00
pIC50 [5]: < 4.00
pIC50 [6]: < 4.00
pIC50 [7]: < 4.00
pIC50 [8]: < 4.00
pIC50 [9]: 4.10
pIC50 [10]: 4.41
pIC50 [11]: < 4.00

SMILES: Nc1n[nH]c2nc3c(ccc4ccccc43)cc12
pIC50 [1]: 4.09
pIC50 [2]: 4.22
pIC50 [3]: 4.87
pIC50 [4]: 4.01
pIC50 [5]: < 4.00
pIC50 [6]: 4.16
pIC50 [7]: < 4.00
pIC50 [8]: 4.12
pIC50 [9]: 4.13
pIC50 [10]: 4.27
pIC50 [11]: < 4.00

SMILES: Nc1n[nH]c2nc3cc(Cl)ccc3cc12
pIC50 [1]: 4.11
pIC50 [2]: < 4.00
pIC50 [3]: 4.22
pIC50 [4]: 4.37
pIC50 [5]: < 4.00
pIC50 [6]: 4.35
pIC50 [7]: 4.05
pIC50 [8]: 4.25
pIC50 [9]: < 4.00
pIC50 [10]: 4.23
pIC50 [11]: 4.44

SMILES: COc1ccc2cc3c(N)n[nH]c3nc2c1
Activity [12]: Active
inhibition [13]: Active
inhibition [14]: Active
pIC50 [1]: 4.99
Activity [15]: 34%
Activity [16]: 22.4%
Activity [17]: 22.9%
Activity [18]: Non-Toxic
Activity [19]: 59.3%
Activity [20]: 15.1%
pIC50 [2]: 4.06
Activity [21]: Active
Activity [22]: 1.37%
Activity [23]: Active
Activity [24]: Dose-dependent effect
viability at 30 µM [25]: 46.7%
Activity [26]: 33.5%
pIC50 [3]: 4.25
viability at 20 µM [27]: 66%
viability at 10 µM [28]: 68.1%
viability at 5 µM [29]: 77%
pIC50 [4]: 5.41
Activity [30]: <=20%
Activity [31]: 5.3%
Activity [32]: 14.5%
pIC50 [5]: 4.27
pIC50 [6]: 5.02
Activity [33]: 31.8%
Activity [34]: 45.9%
Activity [35]: 32%
pIC50 [7]: 4.30
Activity [36]: 7.99%
Activity [37]: Dose-dependent effect
Activity [38]: Active
Activity [39]: Active
pIC50 [8]: 5.64
Activity [40]: 55.9%
pIC50 [9]: 4.23
pIC50 [10]: 5.11
Activity [41]: Active
pIC50 [11]: 4.34
Activity [42]: 53.3%
Activity [43]: 0.6%
Activity [44]: Active

Now from value to compound, other results behind:

pIC50 [1]: 4.25
pIC50 [2]: < 4.00
pIC50 [3]: 4.45
pIC50 [4]: 4.07
pIC50 [5]: 4.12
pIC50 [6]: 4.16
pIC50 [7]: 4.21
pIC50 [8]: 4.24
pIC50 [9]: 4.31
SMILES: COc1ccc2nc3[nH]nc(N)c3cc2c1
pIC50 [10]: 4.03
pIC50 [11]: < 4.00

pIC50 [1]: 4.48
pIC50 [2]: 4.19
pIC50 [3]: 4.71
pIC50 [4]: 4.71
pIC50 [5]: 4.13
pIC50 [6]: 4.89
pIC50 [7]: 4.11
pIC50 [8]: 4.39
pIC50 [9]: 4.14
SMILES: COc1cc2cc3c(N)n[nH]c3nc2cc1OC
pIC50 [10]: 4.59
pIC50 [11]: 4.09

pIC50 [1]: 4.05
pIC50 [2]: < 4.00
pIC50 [3]: 4.01
pIC50 [4]: 4.48
pIC50 [5]: < 4.00
pIC50 [6]: < 4.00
pIC50 [7]: < 4.00
pIC50 [8]: < 4.00
pIC50 [9]: < 4.00
SMILES: Cc1ccc2[nH]c3nnc(N)c-3cc2c1
pIC50 [10]: 4.21
pIC50 [11]: < 4.00

pIC50 [1]: 4.05
pIC50 [2]: < 4.00
pIC50 [3]: 4.08
pIC50 [4]: 4.02
pIC50 [5]: < 4.00
pIC50 [6]: 4.23
pIC50 [7]: < 4.00
pIC50 [8]: 4.17
pIC50 [9]: 4.09
SMILES: Nc1[nH]nc2nc3ccccc3cc12
pIC50 [10]: 5.11
pIC50 [11]: < 4.00

From ChEMBL document CHEMBL4118229, “lH-Pyrazolo[3,4-b]quinolin-3-amine derivatives inhibit growth of colon cancer cells via apoptosis and sub G1 cell cycle arrest” (Bioorg Med Chem Lett, 2018)
